Bioassay records from PubChem BioAssay.
GRK2 inh = compounds blocking aptamer binding on GRK2 – biochemical, human GRK2, bead flow cytometry, HTS, primary screen | actives 0.59% (n = 330,000) | inhibition of aptamer binding, % at 10 µM | FAM-aptamer displacement from GRK2;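 active = inhibition of aptamer binding above 40%, roughly 3 SD of noise, on plates passing a quality check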;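 also: median bead fluorescence of bound FAM aptamer so fluorescent compounds give negative values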
LMPTP inh = LMPTP phosphatase inhibitors, primary screen, biochemical, fluorescence intensity, uHTS. inhibition, % at 20 µM. recombinant LMPTP-A, OMFP fluorogenic substrate. actives 0.22% (n = 360,000). AID 651560, 2012. Low molecular weight phosphotyrosine protein phosphatase (Homo sapiens), P24666;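 active = compounds that cut the enzyme signal by at least half of the control window in the single-dose screen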;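 also: plate controls were DMSO wells with enzyme plus substrate for no effect and substrate without enzyme for full effect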
Target sequence (P24666 whole entry, looked up): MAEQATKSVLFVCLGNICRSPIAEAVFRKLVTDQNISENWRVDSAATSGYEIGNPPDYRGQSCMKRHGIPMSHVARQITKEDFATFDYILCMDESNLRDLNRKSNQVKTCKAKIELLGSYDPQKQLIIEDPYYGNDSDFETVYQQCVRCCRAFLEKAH
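material = LMPTP-A | quantity = 0.625 nM enzyme | reagent = OMFP substrate, 400 µM final | buffer or medium = Bis-Tris pH 6.0, DTT, detergent | detection = endpoint fluorescence intensity from OMFP dephosphorylation | dosing = single 20 µM dose | read-out basis = % inhibition relative to no-enzyme and uninhibited control wells | control set = no-enzyme and uninhibited controls | timing = 50 min at room temperature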
Scp-1 inhibitor = Scp-1 phosphatase inhibitors, primary screen, biochemical, colorimetric, uHTS. Carboxy-terminal domain RNA polymerase II polypeptide A small phosphatase 1 (Homo …. Recombinant Scp1, phosphopeptide, malachite green phosphate absorbance. inhibition, % at 20 µM. actives 0.88% (n = 340,000). AID 493091, 2011;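 active = inhibition above about 50% at 20 µM, limit read from the data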;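 also: plate controls were DMSO wells with enzyme for no effect and wells lacking enzyme for full effect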
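Material: truncated SCP-1 phosphatase (76-261aa) / Buffer or medium: 50 mM Tris acetate pH 5.5, 0.005% Tween-20, 10 mM MgCl2 / Compound dosing: one concentration, 20 µM, with 1.0% DMSO / Incubation: 45 min room-temperature reaction, 5 min colour, 30 min stabiliser / Detection: colorimetric free-phosphate detection, absorbance 630 nm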
SUMO1 PPI mod = modulators of SUMO1 protein-protein interactions, primary screen, biochemical, uHTS. SUMO1 binding to a labelled peptide, TR-FRET, 1 h. inhibition, % at 20 µM. actives 0.33% (n = 360,000); in the data active = inhibition above about 37%
DNMT1 inh = human DNMT1 methyltransferase inhibitors, primary screen, biochemical, molecular beacon, fluorescence, HinP1I cleavage, uHTS; inhibition (reported as % activation of signal), % at 10 µM; actives 0.83% (n = 360,000); DNA (cytosine-5)-methyltransferase 1 (Homo sapiens), P26358; AID 588458, 2011; in the data active = inhibition above about 50%
STEP inh = STEP phosphatase inhibitors, primary screen, biochemical, fluorescence intensity, uHTS; Tyrosine-protein phosphatase non-receptor type 5 (Homo sapiens), P54829; recombinant STEP, OMFP fluorogenic substrate; inhibition, % at 20 µM; actives 0.25% (n = 360,000); AID 588621, 2011;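 active = inhibition at 20 µM, scaled per plate between control wells, above about 37%, limit read from the data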;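 also: 0% = DMSO with enzyme and substrate and 100% = substrate only without enzyme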
Target sequence (P54829 whole entry, looked up): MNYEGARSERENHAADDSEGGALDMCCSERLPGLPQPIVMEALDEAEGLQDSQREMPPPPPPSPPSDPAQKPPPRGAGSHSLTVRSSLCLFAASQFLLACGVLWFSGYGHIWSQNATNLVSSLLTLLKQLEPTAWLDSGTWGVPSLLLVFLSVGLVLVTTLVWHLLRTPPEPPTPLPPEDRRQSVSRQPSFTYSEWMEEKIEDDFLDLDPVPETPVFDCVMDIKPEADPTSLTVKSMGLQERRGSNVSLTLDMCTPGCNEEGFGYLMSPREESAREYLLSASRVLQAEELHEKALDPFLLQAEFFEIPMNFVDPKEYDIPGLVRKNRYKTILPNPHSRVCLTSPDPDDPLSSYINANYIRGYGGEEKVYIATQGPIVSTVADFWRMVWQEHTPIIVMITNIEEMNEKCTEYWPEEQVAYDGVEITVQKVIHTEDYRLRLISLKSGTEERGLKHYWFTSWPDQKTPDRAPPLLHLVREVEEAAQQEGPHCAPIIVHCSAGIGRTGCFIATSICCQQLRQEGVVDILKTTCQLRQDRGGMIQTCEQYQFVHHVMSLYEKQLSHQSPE
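Assay system: isolated STEP enzyme / Timing: 20 min at room temperature, dark / Doses: 20 µM, 1% DMSO / Technique: fluorescence intensity, excitation 480 nm, emission 540 nm / Reagent: fluorogenic phosphatase substrate OMFP at 25 µM final / Measure: percent inhibition scaled to no-enzyme and uninhibited-enzyme controls, plate-pattern corrected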
GRK2 CP1 = GRK2 aptamer-displacing inhibitors, retest, confirmation, biochemical, cherry pick 1, bead flow cytometry | shares compounds with GRK2 inh | bead-bound GRK2, FAM-aptamer displacement | aptamer displacement, % at 10 µM | actives 4% (n = 2,000) | AID 504451, 2011;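 active = aptamer displacement above 40%, near three times the noise of non-fluorescent compounds, on plates passing quality checks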;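 also: negative values mostly reflect intrinsic compound fluorescence rather than true enhancement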
Aptamer quench SP = quenches fluorescent RNA aptamer, GRK2 hit artifact. 2,000 tested, under 10 active. Carboxyfluorescein RNA aptamer on beads, flow cytometry quenching; hits give low values. fluorescence response (% of DMSO), % at 10 µM. shares compounds with GRK2 inh. AID 504580;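 active = compounds that quench the bead-bound fluorescent RNA probe, cutting fluorescence to under half of the solvent control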;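 also: counterscreen run without GRK2 so only probe quenching by compound is measured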
GRK2 confirm 2 = GRK2 aptamer-displacing inhibitors, hit retest, confirmation, biochemical, cherry pick 2, bead flow cytometry. shares compounds with GRK2 inh. bead-bound GRK2, FAM-aptamer displacement. inhibition of aptamer binding, % at 10 µM. 360 tested, under 10 active;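 active = inhibition of aptamer binding above 40%, about triple the noise seen with nonglowing compounds, on plates passing quality control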;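 also: negative values mostly come from compounds that fluoresce themselves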
FAM quench CP2 = quenches fluorescent RNA aptamer, GRK2 hit artifact. shares compounds with GRK2 inh. 360 tested, under 10 active. carboxyfluorescein RNA aptamer beads, flow cytometry quenching; hits give low values. fluorescence response vs DMSO, % at 10 µM;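 active = response vs DMSO under 50%, meaning signal dropped by over half, treated as fluorescence quencher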;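 also: labelled aptamer on streptavidin beads without GRK2 as a quench counter-screen; 100% = bead fluorescence of DMSO wells and lower means quenching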
An asterisk follows results filed as active; i = inactive; . = not tested or not shown. Sampled rows, rich in hits. Any-hit rate of the full collection: about 2.1%.

SMILES	GRK2 inh	LMPTP inh	Scp-1 inhibitor	SUMO1 PPI mod	DNMT1 inh	STEP inh	GRK2 CP1	Aptamer quench SP	others
Cc1ccc(C(=O)CSc2nc3ccccc3c(=O)[nH]2)cc1C	61*	-1	-5	3	-8	-2	3	103
C[N+](C)(C)CCN1CCc2ccccc21	.	-2	.	1	.	.	.	.
CC(=O)N/C(=N/c1nc(C)cc(C)n1)Nc1cccc(C)c1C	17	0	-9	-3	-1	-2	0	98
O=C(Nc1nccs1)C(c1ccccc1)N1CCCCC1 (centres undefined)	61*	-1	-6	0	1	-3	-5	98
Cc1ccc(C(=O)N/N=C\C=C\c2ccccc2[N+](=O)[O-])cn1	3	-2	-6	-17	3	-3	.	.
Cc1cccc(C(=O)Nc2ccc3c(c2)C(=O)NC3=O)c1	0	-19	6	-11	5	-2	.	.
CC(=O)Oc1ccc([N+](=O)[O-])cc1N1C(=O)c2ccccc2C1=O	100*	0	4	-12	1	2	.	.	GRK2 confirm 2=i;FAM quench CP2=105
CN(C)S(=O)(=O)n1cnc(C(CCO)c2ncn(S(=O)(=O)N(C)C)c2CCCO)c1 (centres undefined)	40	-2	-8	-1	3	-2	3	22*
COc1ccc(C#Cc2cnc3c(c2)C(=O)N([C@H](C)CO)C[C@@H](C)[C@H](CN(C)C(=O)CN(C)C)O3)cc1	.	-1	.	-2	-5	0	.	.
COc1ccccc1NC(=O)NCCCl	60*	-2	-4	2	2	-6	.	.	GRK2 confirm 2=-31;FAM quench CP2=98
CC(=O)NC(c1ccccc1)c1nc(-c2cc(F)cc(F)c2)cs1 (centres undefined)	.	3	.	1	-1	1	.	.
Cc1ccccc1NC(=O)N1CCN(C/C=C/c2ccccc2)CC1	66*	-1	-6	0	-4	-2	3	99
CCC1CCCCN1C(=O)COC(=O)c1cncc(Br)c1 (centres undefined)	.	-1	.	0	0	0	.	.
c1cncc(-c2nc(NCC3CCCO3)c3ccccc3n2)c1 (centres undefined)	0	12	4	4	2	-2	.	.
CC(=O)c1ccc(NC(=O)c2cn(-c3ccccc3)nc2-c2ccncc2)cc1	0	-1	-12	-3	-4	1	.	.
CC(OC(=O)c1ccc([N+](=O)[O-])s1)C(=O)NC1CCCCC1C (centres undefined)	33	-1	-2	13	71*	2	2	96
Cc1ccccc1NCC(=O)N=Nc1c(O)[nH]c2ccc([N+](=O)[O-])cc12	1	0	1	-14	-6	4	.	.
CC(C)n1cnc2c(Nc3ccc(C(=O)O)cc3)nc(Cl)nc21	0	-1	-11	6	6	3	.	.
CCOc1ccccc1NC(=O)CCS(=O)(=O)c1cccc2nonc12	2	-2	-12	-23	-3	0	.	.	GRK2 confirm 2=i;FAM quench CP2=107
CC(C)Cc1ccc(-c2cc3nc(NCCCn4ccnc4)ccn3n2)cc1	.	-7	.	-10	-8	2	.	.
COc1ccc(-c2cn3c(C)c(C(=O)N4CCCc5ccccc54)sc3n2)cc1	81*	7	6	10	-10	5	0	97
CCCCCNC(=O)C(C1CC1)n1c(=O)c(-c2ccco2)nc2ccccc21 (centres undefined)	.	0	.	-9	.	.	.	.
Cc1nn(-c2ccc(F)cc2)c(Cl)c1/C=C(\CC(=O)O)c1nc2ccccc2s1	2	-1	-4	-11	-3	-1	2	98
Cn1c(SCC(=O)NCc2ccco2)nnc1-c1ccccc1	1	0	-3	4	1	1	.	.
O=C(OCc1nc2ccccc2s1)c1cccc(S(=O)(=O)N2CCOCC2)c1	0	1	-18	1	-1	0	.	.
SMILES	GRK2 inh	LMPTP inh	Scp-1 inhibitor	SUMO1 PPI mod	DNMT1 inh	STEP inh	GRK2 CP1	Aptamer quench SP	others
O=C(CN(Cc1ccccc1)S(=O)(=O)c1ccc(S(=O)(=O)N2CCOCC2)cc1)Nc1ccccc1	52*	-1	4	2	14	0	0	101
CCOCCCNC(=O)C1CC(=O)N(CCc2ccccc2)C1 (centres undefined)	2	-1	-13	2	2	1	.	.
COc1ccc(S(=O)(=O)N2CCC3CC2c2c(-c4ccc(C(F)(F)F)cc4)cccc23)cc1 (centres undefined)	.	1	.	2	-2	1	.	.
Cc1cccc(C)c1NC(=O)COC(=O)CNC(=O)C1CCCCC1	95*	-1	-4	0	-3	7	0	98
COC(=O)[C@@]12C[C@@H](CC(=O)NCc3ccc(OC)c(OC)c3)C(=O)N(Cc3ccco3)C1=CCC(C)(C)C2	.	0	.	-2	.	.	.	.
O=C(Nc1ccc2c(c1)OCCO2)C1c2ccccc2OCC(=O)N1CCc1c[nH]c2ccccc12 (centres undefined)	.	0	.	7	.	.	.	.
COc1cc(NC(C(=O)Nc2cccc(C(C)=O)c2)c2ccccc2)cc(OC)c1OC (centres undefined)	76*	1	1	-5	-7	-3	.	.	GRK2 confirm 2=13;FAM quench CP2=105
NC(=O)c1ccc(Nc2ccc([N+](=O)[O-])cc2[N+](=O)[O-])cc1	5	2	9	-31	22	3	.	.
